This is an account of results in ChEMBL document CHEMBL5335768, “Expanding the knowledge around antitubercular 5-(2-aminothiazol-4-yl)isoxazole-3-carboxamides: Hit-to-lead optimization and release of a novel antitubercular chemotype via scaffold derivatization” (Eur J Med Chem, 2023).

Data set [1] concerns Mycobacterium tuberculosis. Briefly: Antitubercular activity against Mycobacterium tuberculosis H37Rv assessed as inhibition of bacterial growth incubated for 7 days by REMA method. It is filed as functional. As to conditions: Mycobacterium tuberculosis, H37Rv, 168 h; time 7 day; read-out: MIC90.
Data set [2] is described as follows: Metabolic stability of the compound in human liver microsomes assessed as parent residual fraction at 1 uM preincubated with NADP+ for 5 mins prior to compound addition by HPCLC-MRM-MS analysis. As to conditions: read-out: Stability. It is filed as ADME, Microsome. The method in brief:
(§1)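 Pooled HLM at 1 mg/mL protein in 100 mM PBS pH 7.4 with an NADPH-regenerating mix: G6P 10 mM, NADP+ 2 mM, MgCl2 5 mM, G6PDH 1.5 U/mL (stock concentrations). Pre-incubated 5 min at 37 °C, then compound added to 1 μM final (1% DMSO).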
In general terms: Liver microsomes are a subcellular fraction often used to study metabolism.

For data set [3], the system named is Mycobacterium marinum. Briefly: Antitubercular activity against Mycobacterium marinum ATCC BAA-535 assessed as inhibition of bacterial growth measured after 3 weeks by broth microdilution method. It is filed as functional. As to conditions: ATCC BAA-535, 504 h.
Data set [4] can be described thus: Cytotoxicity against human THP-1 cells assessed as reduction in cell viability measured after 72 hrs by MTT assay. It is filed as toxicity, cell-based. Put shortly: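 THP-1 monocytes were differentiated to macrophages with PMA 100 ng/mL for 72 h. They were then exposed to compounds at 1, 10, 50 and 100 μM for 72 h, each tested twice. MTT at 1 mg/mL in RPMI with 5% FBS was added for 2 h at 37 °C; formazan was dissolved in DMSO and read at 570 nm. Viability is given as % of control; IC50 from non-linear regression.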

A short description of data set [5]: Half life in human liver microsomes at 1 uM preincubated with NADP+ for 5 mins prior to compound addition by HPLC-MRM-MS analysis. The data set is classed as ADME, Microsome. The method in brief: as §1
The nature of data set [6]: Drug metabolism in human liver microsomes assessed as 5-(2-((3-hydroxy-4-methylphenyl)amino)thiazol-4-yl)-N-(pyridin-2-yl)isoxazole-3-carboxamide formation at 100 uM measured after 180 mins by HR-MS analysis. It is filed as ADME, Microsome. As to conditions: 3 h. Put shortly:
(§2)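 Metabolite ID: test compound at 100 μM initial concentration in pooled HLM incubates. Aliquots were taken at start and after 180 min, quenched with ACN, centrifuged and analysed by full-scan LC-HR-MS (Orbitrap, ESI+ and ESI−, resolution 15000). Data-dependent CID MS/MS was acquired at 30–35 V.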

Data set [7] is described as follows: Drug metabolism in human liver microsomes assessed as retention time of metabolite with molecular mass [M+30] at 250 nM by HPLC-MS/MS analysis. As to conditions: 0.25 µM. The data set is classed as ADME, Microsome.
A short description of data set [8]: Drug metabolism in human liver microsomes assessed as 5-(2-((4-(hydroxymethyl)phenyl)amino)thiazol-4-yl)-N-(pyridin-2-yl)isoxazole-3-carboxamide formation at 100 uM measured after 180 mins by HR-MS analysis. It is filed as ADME, Microsome. As to conditions: 3 h. Put shortly: as §2
Data set [9] is described as follows: Drug metabolism in human liver microsomes assessed as retention time of 5-(2-((4-(hydroxymethyl)phenyl)amino)thiazol-4-yl)-N-(pyridin-2-yl)isoxazole-3-carboxamide at 250 nM by HPLC-MS/MS analysis. It is filed as ADME, Microsome. As to conditions: 0.25 µM. Put shortly:
(§3)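 Spiking: 10 μL HLM incubate was diluted with 90 μL ACN alone or with 250 nM of each synthetic hydroxylated standard in ACN. After centrifugation, HPLC-MS/MS retention times were compared for co-elution with the metabolites.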

Data set [10] is described as follows: Drug metabolism in human liver microsomes assessed as retention time of 5-(2-((3-hydroxy-4-methylphenyl)amino)thiazol-4-yl)-N-(pyridin-2-yl)isoxazole-3-carboxamide at 250 nM by HPLC-MS/MS analysis. It is filed as ADME, Microsome. As to conditions: 0.25 µM. Put shortly: as §3
The subject of data set [11] is Mycobacterium avium. Briefly: Antitubercular activity against Mycobacterium avium 11 assessed as inhibition of bacterial growth at 100 uM measured after 4 days by broth microdilution method. The data set is classed as functional. As to conditions: Mycobacterium avium, 11, 96 h, time 4 day. On the technique in general: Dilution methods test growth across graded concentrations, often in twofold steps.

The subject of data set [12] is Mycobacteroides abscessus. Description: Antitubercular activity against Mycobacterium abscessus Bamboo assessed as inhibition of bacterial growth at 100 uM measured after 3 days by broth microdilution method. As to conditions: 72 h, time 3 day. The data set is classed as functional. The method in brief:
(§4)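 Twofold serial dilutions inoculated at OD600 0.05; incubated at 37 °C, shaking at 110 rpm, for 3 days (M. abscessus Bamboo) or 4 days (M. avium 11). […] Clarithromycin positive control; data representative of two independent replicates.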

Data set [13] can be described thus: Drug metabolism in human liver microsomes assessed as 5-(2-((3-hydroxy-4-methylphenyl)amino)thiazol-4-yl)-N-phenylisoxazole-3-carboxamide formation at 100 uM measured after 180 mins by HR-MS analysis. It is filed as ADME, Microsome. As to conditions: 3 h. Put shortly: as §2
Data set [14] is described as follows: Drug metabolism in human liver microsomes assessed as retention time of 5-(2-((4-(hydroxymethyl)phenyl)amino)thiazol-4-yl)-N-phenylisoxazole-3-carboxamide at 250 nM by HPLC-MS/MS analysis. It is filed as ADME, Microsome. As to conditions: 0.25 µM. The method in brief: as §3
Data set [15] can be described thus: Toxicity in Zebrafish infected with Mycobacterium marinum assessed as enlarged yolk sac area at 6 to 8 ng. iv. As to conditions: in vivo, dose 6-8 ng. On the set-up: species or system Danio rerio.
Data set [16] in a line: Drug metabolism in human liver microsomes assessed as retention time of 5-(2-((3-hydroxy-4-methylphenyl)amino)thiazol-4-yl)-N-phenylisoxazole-3-carboxamide at 250 nM by HPLC-MS/MS analysis. It is filed as ADME, Microsome. As to conditions: 0.25 µM. Put shortly: as §3
Data set [17] in a line: Toxicity in Zebrafish infected with Mycobacterium marinum assessed as enlarged heart at 6 to 8 ng. iv. As to conditions: in vivo, dose 6-8 ng. On the set-up: species or system Danio rerio.
Data set [18] can be described thus: Drug metabolism in human liver microsomes assessed as 5-(2-((4-(hydroxymethyl)phenyl)amino)thiazol-4-yl)-N-phenylisoxazole-3-carboxamide formation at 100 uM measured after 180 mins by HR-MS analysis. The data set is classed as ADME, Microsome. As to conditions: 3 h. The method in brief:
as §2

Data set [19] has as its system Mycobacterium marinum. Briefly: Antitubercular activity against mCherry-labeled Mycobacterium marinum infected in Zebra fish larvae assessed as reduction in granuloma formation at 6 to 8 ng, iv. The data set is classed as functional, organism-based. As to conditions: dose 6-8 ng.
Data set [20] concerns Mycobacterium avium. Briefly: Antitubercular activity against Mycobacterium avium 11 assessed as inhibition of bacterial growth upto 100 uM measured after 4 days by broth microdilution method. The data set is classed as functional, organism-based. As to conditions: time 4.0 day. The method in brief:
as §4

The subject of data set [21] is Mycobacteroides abscessus. Briefly: Antitubercular activity against Mycobacterium abscessus Bamboo assessed as inhibition of bacterial growth upto 100 uM measured after 3 days by broth microdilution method. As to conditions: time 3.0 day. The data set is classed as functional, organism-based. The method in brief: as §4

In brackets after ≈: the same amount, converted by molar mass. Activity calls are given as the source filed them. The rule behind the calls is not given here.

For the compound `O=C(Nc1ccccn1)c1cc(-c2csc(Nc3cc(Cl)c(Cl)c(Cl)c3)n2)on1`, in data set [1], the MIC90 was above 20 mg/L. Besides, in data set [2], the remaining at 1 µM worked out at 102%.
Regarding `Cc1ccc(Nc2nc(-c3cc(C(=O)Nc4cccc(C)n4)no3)cs2)cc1`, the MIC90 in the data set with Mycobacterium marinum [3] is 1 mg/L (≈ 2.55 µM). The half-inhibitory concentration (IC50) at 72 h in data set [4] was determined as 66.8 mg/L (≈ 171 µM).
For `Cc1ccc(Nc2nc(-c3cc(C(=O)Nc4ccc(O)cc4)no3)cs2)cc1O`, the MIC90 in data set [1] was found to be 5 mg/L (≈ 12.2 µM). Moreover, the t1/2 in [5] was 19 min.
In the case of `O=C(Nc1ccccc1)c1cc(-c2csc(Nc3ccc(C(F)(F)F)cc3)n2)on1`, the MIC90 in data set [1] is above 20 mg/L. Besides, in [2], the remaining at 1 µM came out at 71%.
On the same counts, the results for `Nc1nc(-c2cc(C(=O)Nc3ccccn3)no2)cs1` are above 20 mg/L and 96%.
For `O=C(Nc1ccccc1)c1cc(-c2csc(Nc3cc(Cl)c(Cl)c(Cl)c3)n2)on1`, in that order: above 20 mg/L and 101%.
For `Nc1nc(-c2cc(C(=O)Nc3ccccc3)no2)cs1`, in that order: above 20 mg/L and 97%.
`Cc1ccc(Nc2nc(-c3cc(C(=O)Nc4ccccn4)no3)cs2)cc1`: the Drug metabolism result in data set [6] and in data set [8] was “Metabolite_Detected” each time. Further, the figures for the Retention_time in data set [7], in data set [9] and in [10] were 21.97 min, 21.01 min and 23.73 min, respectively. Also, the MIC90 (in data set [1]; in the data set on Mycobacterium marinum [3]) was 0.5 mg/L (≈ 1.32 µM) in each case. Further, the IC50 at 72 h in data set [4] is 22 mg/L (≈ 58.3 µM). In [5], this compound showed a t1/2 of 16 min.
As to `Cc1ccc(Nc2nc(-c3cc(C(=O)Nc4cc(C)ccn4)no3)cs2)cc1`, the inhibition at 100 µM (with Mycobacterium avium [11]; in data set [12]) was 50% throughout. Further, the MIC90 in data set [1] is 1 mg/L (≈ 2.55 µM). Moreover, in data set [4], the IC50 at 72 h worked out at 86.3 mg/L (≈ 220 µM).
Turning to `Cc1ccc(Nc2nc(-c3cc(C(=O)Nc4ccsc4)no3)cs2)cc1`, the MIC90 (in data set [1]; in the data set on Mycobacterium marinum [3]) was 1 mg/L (≈ 2.61 µM) throughout. In addition, the IC50 at 72 h in data set [4] is above 100 mg/L.
For `Cc1ccc(Nc2nc(-c3cc(C(=O)Nc4ccccc4)no3)cs2)cc1`, the Drug metabolism entry in data set [13] and in [18] was “Metabolite_Detected” throughout. The Retention_time in data set [7] turned out to be 23.65 min; in [14], 22.95 min; in data set [16], 25.44 min. Moreover, the MIC90 is 1 mg/L (≈ 2.66 µM) in data set [1] and 0.5 mg/L (≈ 1.33 µM) in the data set on Mycobacterium marinum [3]. Besides, the Activity entry in data set [15] and in data set [17] was “Toxic” each time. Besides, in [4], the IC50 at 72 h is 88 mg/L (≈ 234 µM). Moreover, the t1/2 in data set [5] stood at 35 min. For the same compound, the outcome with Mycobacterium marinum [19] was Active.
As to `O=C(Nc1ccccn1)c1cc(-c2csc(Nc3ccccc3)n2)on1`, the inhibition at 100 µM (with Mycobacterium avium [11]; in data set [12]) was 50% throughout. Further, the MIC90 in [1] was above 20 mg/L. In addition, the t1/2 in [5] was 66 min.
As for `O=C(Nc1ccccc1)c1cc(-c2csc(Nc3ccc(Cl)cc3)n2)on1`, the MIC90 in [1] was 1.25 mg/L (≈ 3.15 µM); with Mycobacterium marinum [3], 2 mg/L (≈ 5.04 µM). The concentration for half-maximal inhibition (IC50) at 72 h in [4] is above 100 mg/L. The compound further had a t1/2 in data set [5] of 59 min.
As to `Cc1ccc(Nc2nc(-c3cc(C(=O)Nc4ccc(O)cc4)no3)cs2)cc1`, the MIC90 in [1] is 0.5 mg/L (≈ 1.27 µM); in the data set on Mycobacterium marinum [3], 1 mg/L (≈ 2.55 µM). Further, the IC50 at 72 h in [4] is 79.1 mg/L (≈ 202 µM). Also, the result (in the data set with Mycobacterium avium [20]; in data set [21]) was inactive.
In the case of `O=C(Nc1ccccc1)c1cc(-c2csc(Nc3ccccc3)n2)on1`, the inhibition at 100 µM (in the data set on Mycobacterium avium [11]; in [12]) was 50% throughout. Further, in data set [1], the MIC90 was found to be 1.25 mg/L (≈ 3.45 µM). For the same compound, the IC50 at 72 h in data set [4] was found to be 11.9 mg/L (≈ 32.8 µM). This compound showed a t1/2 in data set [5] of 43 min.
As to `O=C(Nc1ccccn1)c1cc(-c2csc(Nc3ccc(C(F)(F)F)cc3)n2)on1`, the MIC90 in [1] was above 20 mg/L. Moreover, the remaining at 1 µM in data set [2] was 85%.
`O=C(Nc1ccccc1)c1cc(-c2csc(Nc3cccc(O)c3)n2)on1`: the MIC90 in [1] was 5 mg/L (≈ 13.2 µM). The compound also returned a t1/2 in data set [5] of 34 min.
On to `Cc1ccc(Nc2nc(-c3cc(C(=O)Nc4ccccn4)no3)cs2)cc1O`, for which, in [1], the MIC90 came out at 5 mg/L (≈ 12.7 µM). The IC50 at 72 h in data set [4] was above 100 mg/L. Besides, the outcome (in the data set on Mycobacterium avium [20]; in data set [21]) was inactive.

A word on the MIC90: it is an inhibitory concentration at the 90% level, which refers to growth in some studies and to a panel of isolates in others. As a reminder, the IC50 is the concentration needed to halve the response being measured. As a reminder, the inhibition is the drop in the measured response relative to a control, in per cent.
